Assay outcomes (PubChem BioAssay)
H69AR growth 86K = growth inhibitors of human H69AR lung tumor cells; H69AR lung tumor viability, ATP luminescence, 72 h; active compounds read low; 85,000 compounds, 6% hits; viability, % at 10 µM;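 active = viability at or below 40%; inactive = viability above 40%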;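 note: multidrug resistant small cell line overexpressing MRP-1 efflux transporter; 100% = mean luminescence of untreated control wells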
Jurkat viability = reduces viability or proliferation of Jurkat cells. Jurkat E6.1 viability, ATP luminescence, 48 h. inhibition, % at 4 µM. 56,000 compounds, 1.2% hits. AID 463;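 active = inhibition above the mean inhibition of all tested compounds plus 3 SD, cut at about 28% in these data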
Lung fibro prol = blocks proliferation of human lung fibroblasts; LL 47 human lung fibroblast viability, ATP luminescence; active compounds read low; viability, % at 10 µM; 85,000 compounds, 1.1% hits;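 active = viability at or below 50% in the single dose screen; inactive = viability above 50%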;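 note: compound exposure lasted 72 h before the ATP readout; 100% = median luminescence of untreated cell-only wells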
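Material: human LL 47 lung fibroblast cells; quantity: 1,150 cells/well; medium: IMEM plus 15% FBS; doses: 0.1% DMSO in all compound wells; timing: overnight attachment after seeding, then 72 h compound exposure at 37 °C; detection: CellTiter-Glo luminescence; measure: % viability of median cell-only signal; controls: cell-only wells, no compound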
HUVEC prolif 384 = blocks proliferation of human endothelial cells; HUVEC proliferation, CellTiter-Glo luminescence, 72 h; active compounds read low; viability, % at 10 µM (by protocol); 86,000 compounds, 1.1% hits; AID 648;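 active = viability at or below 30%; inactive = viability above 30%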;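 note: 100% = median luminescence of DMSO-only cell control wells on each plate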
Numbers without * were called inactive; / = no result given. An excerpt weighted towards active compounds, which were near 6.4% of everything screened.

SMILES	H69AR growth 86K	Jurkat viability	Lung fibro prol	HUVEC prolif 384
COc1ccc(C2=Nn3c(nnc3-c3ccncc3)SC2)cc1	61	/	87	63
COc1ccc(OC)c(-n2c(C)ccc2-c2ccc(S(C)(=O)=O)cc2)c1	90	/	94	97
CCN(CC)CCN(Cc1cc2cc3c(cc2[nH]c1=O)OCCO3)C(=O)NC1CCCCC1	35*	-6	93	89
CCN(CC)C(=S)Sc1c(-c2ccccc2)c2cc(Cl)ccc2[nH]c1=O	73	/	91	79
CC1Cc2ccccc2N1Cc1nc2cc(C(F)(F)F)ccc2c(=O)[nH]1 (configuration not stated)	37*	/	79	76
CC(C)c1nnc(NC(=O)c2c(O)c3cccc4c3n(c2=O)CCC4)s1	34*	15	67	109
COc1cc2nc(N3CCN(C(=O)C4COc5ccccc5O4)CC3)nc(N)c2cc1OC (configuration not stated)	29*	/	99	62
CCOc1ccc(S(=O)(=O)Nc2ccccc2SC)cc1	31*	/	85	80
COc1nc(-c2ccncc2)nc2ccccc12	95	/	98	82
Cn1c(SCC(=O)Nc2ccccc2F)nnc1-c1cc2ccccc2o1	106	/	97	93
Nc1c(C(=O)NCc2ccc3c(c2)OCO3)c2nc3ccccc3nc2n1CCCN1CCOCC1	1.1*	5	62	20*
Cc1conc1NC(c1cccs1)c1ccc2cccnc2c1O (configuration not stated)	19*	30*	3.1*	24*
C/C=C/COC(=O)c1[nH]c2c(c1C)C(=O)CC(c1ccco1)C2 (configuration not stated)	29*	99*	53	42
COc1cc(C2Sc3ccccc3NC3=C2C(=O)OC3)cc(OC)c1OC (configuration not stated)	14*	/	81	72
Cc1c(Cl)cccc1-n1nnnc1-c1cccs1	93	-1	96	100
CCCS(=O)(=O)N1CCCC(C(=O)NCCCN2CCN(c3cccc(Cl)c3)CC2)C1 (configuration not stated)	/	16	/	/
COC(=O)Nc1ccc(S(=O)(=O)Nc2cccc3ccccc23)cc1	35*	/	/	80
COc1ccc(OC)c(NC(=O)CN(c2ccc(C)cc2)S(=O)(=O)c2c(C)noc2C)c1	74	1	94	91
COc1cccc(C2/C(=C(/O)c3cnn(-c4ccccc4)c3C)C(=O)C(=O)N2CCN(C)C)c1 (configuration not stated)	79	/	97	106
O=C1C(C2=C(O)c3ccccc3C2=O)=Nc2ccccc21	/	-5	/	/
O=S(=O)(c1ccc(-c2nnc(SCc3nnc(-c4ccccc4)o3)o2)cc1)N1CCCC1	/	-2	/	/
COc1c(Cl)cc(-c2noc(C)c2C(=O)NCCc2ccc(C)cc2)cc1Cl	76	/	91	98
CN1CC(=O)NC1=NC(=O)c1ccc(Cl)c(S(=O)(=O)N2CCCCCC2)c1	12*	2	84	89
O=S(=O)(c1ccc2c(c1)C(=NO)c1cc(S(=O)(=O)N3CCCCC3)ccc1-2)N1CCCCC1	0.4*	0	1.6*	1.6*
CC(O)CNc1nc2c(c(=O)n(C)c(=O)n2C)n1Cc1cccc(Br)c1 (configuration not stated)	/	28*	91	101
SMILES	H69AR growth 86K	Jurkat viability	Lung fibro prol	HUVEC prolif 384
Cc1[nH]nc2ncc(C(=O)c3ccccc3O)cc12	88	/	95	84
COCC(=O)NC1CCN(C(=O)Nc2ccc(Br)cc2)CC1	91	-3	101	84
COCc1cc(=O)[nH]c(Nc2nc(C)c3ccccc3n2)n1	27*	/	48*	84
CCC(c1nnnn1CCOC)N(Cc1ccc(C)cc1)Cc1cc2cc(OC)ccc2[nH]c1=O (configuration not stated)	86	-7	91	85
CCN(C(=O)Cc1ccc(Br)cc1)C1CCCCC1	95	/	97	104
COc1ccc(NC(=O)C(CC(C)C)NC(=O)c2ccccc2C)cn1 (configuration not stated)	91	2	/	88
O=C(NCCN1CCOCC1)NC1(C(F)(F)F)Oc2ccccc2O1	18*	/	88	70
CSCCOC(=O)C1=C(C)Nc2ccc(C)cc2S1	28*	/	90	81
O=c1[nH]ncc(NCCCO)c1Cl	95	/	97	99
COc1ccc(OC)c(C(c2nnnn2CCc2ccccc2)N2CCC(C(N)=O)CC2)c1 (configuration not stated)	77	-8	94	102
COc1ccc(C(=O)Nc2cc(C)c3c(=O)oc4ccccc4c3n2)cc1	39*	/	103	49
CCC(=O)N1CCN(c2cc3c(cc2F)c(=O)c(C(=O)O)cn3CC)CC1	100	-13	101	96
O=C(CC1(O)C(=O)N(Cc2ccccc2)c2ccccc21)c1ccncc1 (configuration not stated)	17*	-5	98	75
Cc1ccc(NC(=O)Cn2nnc(-c3ccccc3NC(=O)c3cccs3)n2)cc1	6.8*	/	46*	19*
CCOc1ccccc1C(=O)N1CCN(c2cccc(Cl)c2)CC1	31*	98*	57	30
O=C(CNS(=O)(=O)c1ccc(Br)cc1)N1CCOCC1	101	/	103	98
O=C(NCc1ccco1)c1ccc(S(=O)(=O)N2CCCc3ccccc32)cc1	31*	-1	92	84
O=c1c2ccccc2nc(SCc2ccccc2)n1Cc1ccco1	93	8	89	116
O=C(COc1ccc(-n2cnnn2)cc1)NC(=O)NCc1ccccc1	89	2	/	94
COc1ccc(C(O)c2nccn2Cc2ccccc2)cc1OC (configuration not stated)	84	/	97	100
O=C1CCCCCN1CP(=O)(O)CN1CCOCC1	93	-5	103	93
COC(=O)c1cc(NC2c3ccccc3C(=O)N2c2cccnc2)cc(C(=O)OC)c1 (configuration not stated)	/	-7	/	/
CCOc1cc(N2CCOCC2)c(OCC)cc1NC(=O)C(NC(=O)c1ccco1)C(C)C (configuration not stated)	83	-9	102	113
CC(=O)NC(Cc1ccccc1C)C(=O)NC1CCN(c2c3c(nc4ncnn24)CCC3)CC1 (configuration not stated)	89	3	102	97
C=CCn1c(SCC(=O)NC(=O)NCc2ccco2)nc2sc(CC)cc2c1=O	28*	-4	48*	90
SMILES	H69AR growth 86K	Jurkat viability	Lung fibro prol	HUVEC prolif 384
FC(F)C(F)(F)C(F)(F)C(F)(F)c1cc(-c2ccccc2)n[nH]1	30*	-4	82	14*
Cc1nc(N2CCOCC2)c2cc(-c3ccccc3)sc2n1	81	-3	87	83
COC(=O)c1ccc(NC(=O)COc2ccc(S(=O)(=O)N3CCCCC3)cc2)cc1	58	/	86	99
Cc1ccc2c(C)nc(Nc3nc(CSc4nnnn4-c4ccccc4)cc(=O)[nH]3)nc2c1	35*	4	88	88
O=C1C2C3C=CC([C@@H]2C(=O)N1C1CCCCC1)[C@H]1C(=O)N(C2CCCCC2)C(=O)C31 (some centres not stated)	88	/	90	105
Cc1ccc(C(=O)Nc2sc3c(c2C(=O)NCc2ccco2)CCCC3)cc1	11*	/	96	44
Cc1ccc(S(=O)(=O)CCSc2nc(C)cc(C)c2C#N)cc1	44	-5	92	101
CN(C)CCNc1ncnc2c1sc1nc(N3CCOCC3)c3c(c12)CC(C)(C)SC3	94	/	16*	17*
CCOc1ccc(S(=O)(=O)Nc2cc(Cl)ccc2O)cc1	17*	9	96	80
